Assay [1] concerns the target α2β4β3-nAChR (Homo sapiens, UniProt P30926+Q15822). The assay is described as follows: two-electrode voltage clamp, Xenopus oocytes, peak inward current. The assay is classed as cell-based. The procedure, abridged: (§1)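 Human α2 and β4 (plus β3 for trinary) subunit cRNAs, ~4 ng each at 1:1 or 1:1:1, are injected into stage VI oocytes. Two to 7 days later, oocytes are clamped at –70 mV in Ringer, pH 7.5.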
On the technique in general: In two-electrode clamp one electrode senses voltage and the other passes current.

The target in assay [2] is α2β4-nAChR (Homo sapiens, UniProt P30926+Q15822). Described as above. Format: cell-based. The procedure, abridged: as §1

pEC50: −log10 of the molar value.

Chain of α2β4-nAChR (Q15822 27-529): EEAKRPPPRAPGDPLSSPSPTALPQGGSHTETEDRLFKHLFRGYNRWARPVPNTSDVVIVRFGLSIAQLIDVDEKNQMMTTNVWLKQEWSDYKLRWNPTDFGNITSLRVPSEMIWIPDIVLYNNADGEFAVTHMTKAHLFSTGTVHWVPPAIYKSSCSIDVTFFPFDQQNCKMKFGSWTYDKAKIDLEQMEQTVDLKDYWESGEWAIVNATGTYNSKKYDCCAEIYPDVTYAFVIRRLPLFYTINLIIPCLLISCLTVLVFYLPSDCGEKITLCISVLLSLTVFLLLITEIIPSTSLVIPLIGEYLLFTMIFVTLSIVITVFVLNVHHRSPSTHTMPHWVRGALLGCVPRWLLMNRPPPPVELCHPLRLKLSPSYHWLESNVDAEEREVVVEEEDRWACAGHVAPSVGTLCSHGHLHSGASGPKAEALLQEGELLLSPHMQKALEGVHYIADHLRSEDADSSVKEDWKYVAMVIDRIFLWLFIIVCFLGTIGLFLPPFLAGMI
Chain of α2β4-nAChR (P30926 22-498): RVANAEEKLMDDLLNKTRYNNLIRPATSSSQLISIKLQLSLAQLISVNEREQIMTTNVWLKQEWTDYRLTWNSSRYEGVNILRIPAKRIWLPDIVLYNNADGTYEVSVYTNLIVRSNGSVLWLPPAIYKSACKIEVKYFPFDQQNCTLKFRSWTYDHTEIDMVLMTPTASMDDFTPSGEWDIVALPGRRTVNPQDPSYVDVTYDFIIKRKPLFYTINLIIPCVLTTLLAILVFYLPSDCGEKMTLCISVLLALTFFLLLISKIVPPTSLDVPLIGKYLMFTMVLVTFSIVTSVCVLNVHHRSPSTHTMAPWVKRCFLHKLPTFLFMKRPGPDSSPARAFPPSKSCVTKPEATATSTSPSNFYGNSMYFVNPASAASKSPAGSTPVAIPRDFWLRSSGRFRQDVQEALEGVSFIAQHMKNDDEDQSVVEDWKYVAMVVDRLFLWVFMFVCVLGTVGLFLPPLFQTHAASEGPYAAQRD
Chain of α2β4β3-nAChR (Q15822 27-529): as the sequence (Q15822 27-529) above
Chain of α2β4β3-nAChR (P30926 22-498): as the sequence (P30926 22-498) above
Chain of α2β4β3-nAChR (Q05901 22-458 partner): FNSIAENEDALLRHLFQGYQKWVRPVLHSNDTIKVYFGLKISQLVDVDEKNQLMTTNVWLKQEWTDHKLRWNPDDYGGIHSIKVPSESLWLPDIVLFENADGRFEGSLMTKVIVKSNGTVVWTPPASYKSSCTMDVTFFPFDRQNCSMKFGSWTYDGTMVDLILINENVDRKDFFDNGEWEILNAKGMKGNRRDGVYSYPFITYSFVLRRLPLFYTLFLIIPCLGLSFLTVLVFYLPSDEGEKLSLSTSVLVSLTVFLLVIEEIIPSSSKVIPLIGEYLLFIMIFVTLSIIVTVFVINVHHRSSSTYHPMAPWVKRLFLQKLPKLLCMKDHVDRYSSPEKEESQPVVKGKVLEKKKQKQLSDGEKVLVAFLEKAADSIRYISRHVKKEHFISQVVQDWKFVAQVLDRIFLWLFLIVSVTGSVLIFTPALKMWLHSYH

`CN1CCC[C@H]1c1cccnc1` [nicotine]: the negative logarithm of the EC50 (pEC50) in assay [1] was 5.14; in assay [2] it was 5.07.

For orientation: pEC50 means the EC50 on a negative log10 scale, so that one unit is a factor of ten.

Source of the values: PMC3569009 (Journal of neurochemistry, 2012).
